In ChEMBL document CHEMBL5506014, “Monophosphoryl Lipid A-Rhamnose Conjugates as a New Class of Vaccine Adjuvants” (J Med Chem, 2024):
Calls of active or inactive are those of the source.

Columns and labels:
Format in all cases: functional, organism-based
Settings in all cases: time 38.0 day
[1] = system: Mus musculus; experiment: Immuno-adjuvant activity in sc dosed C57BL/6J mouse model assessed as increase in anti-sTn IgG antibodies level administered on day 1, 15, 22, and 29 and measured on day 27, 31 and 38 by ELISA analysis
Procedure, shortened: (§1)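 Female C57BL/6 mice, 6−8 weeks old, were given s.c. 0.1 mL doses of KLH-sTn (8.0 μg sTn antigen). The conjugate was mixed 1:1 with PBS, Alum, or a liposomal adjuvant. Liposomes were MPLA-Rha conjugate:DSPC:cholesterol at a 10:65:50 molar ratio, hydrated in 20 mM HEPES pH 7.5 with 150 mM NaCl. Pre-immunization day 0 blood served as blank.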

[2] = system: Mus musculus; experiment: Immuno-adjuvant activity in sc dosed C57BL/6J mouse model assessed as increase in anti-KLH total antibodies level administered on day 1, 15, 22, and 29 and measured on day 27, 31 and 38 by ELISA analysis; procedure, shortened: as §1
[3] = system: Mus musculus; experiment: Immuno-adjuvant activity in sc dosed C57BL/6J mouse model assessed as increase in anti-KLH IgM antibodies level administered on day 1, 15, 22, and 29 and measured on day 27, 31 and 38 by ELISA analysis; procedure, shortened: as §1
[4] = system: Mus musculus; experiment: Immuno-adjuvant activity in sc dosed C57BL/6J mouse model assessed as increase in IgM antibody level administered on day 1, 15, 22, and 29 and measured on day 27, 31 and 38 by ELISA analysis; procedure, shortened: as §1
[5] = system: Mus musculus; experiment: Immuno-adjuvant activity in sc dosed C57BL/6J mouse model assessed as increase in anti-KLH antibodies level administered on day 1, 15, 22, and 29 and measured on day 27, 31 and 38 by ELISA analysis; procedure, shortened: as §1
[6] = system: Mus musculus; experiment: Immuno-adjuvant activity in sc dosed C57BL/6J mouse model assessed as increase in IgG antibody administered on day 1, 15, 22, and 29 and measured on day 27, 31 and 38 by ELISA analysis; procedure, shortened: as §1
[7] = system: Mus musculus; experiment: Immuno-adjuvant activity in sc dosed C57BL/6J mouse model assessed as increase in anti-KLH IgG antibodies level administered on day 1, 15, 22, and 29 and measured on day 27, 31 and 38 by ELISA analysis; procedure, shortened: as §1

Measured: Activity

CCCCCCCCCCCC(=O)O[C@H](CCCCCCCCCCC)CC(=O)N[C@H]1[C@H](OC[C@H]2O[C@@H](OCCNC(=O)CCO[C@@H]3O[C@@H](C)[C@H](O)[C@@H](O)[C@H]3O)[C@H](NC(=O)C[C@@H](CCCCCCCCCCC)OC(=O)CCCCCCCCCCC)[C@@H](OC(=O)C[C@H](O)CCCCCCCCC)[C@@H]2O)O[C@H](CO)[C@@H](OP(=O)(O)O)[C@@H]1OC(=O)C[C@H](O)CCCCCCCCC
active: all assays above

CCCCCCCCCCCC(=O)O[C@H](CCCCCCCCCCC)CC(=O)N[C@H]1[C@H](OC[C@H]2O[C@@H](OC)[C@H](NC(=O)C[C@@H](CCCCCCCCCCC)OC(=O)CCCCCCCCCCC)[C@@H](OC(=O)C[C@H](O)CCCCCCCCC)[C@@H]2O)O[C@H](CNC(=O)CCO[C@H]2O[C@@H](C)[C@H](O)[C@@H](O)[C@H]2O)[C@@H](OP(=O)(O)O)[C@@H]1OC(=O)C[C@H](O)CCCCCCCCC
active: [4] | [6]

CCCCCCCCCCCC(=O)O[C@H](CCCCCCCCCCC)CC(=O)N[C@H]1[C@H](OC[C@H]2O[C@@H](OCCNC(=O)CCO[C@H]3O[C@@H](C)[C@H](O)[C@@H](O)[C@H]3O)[C@H](NC(=O)C[C@@H](CCCCCCCCCCC)OC(=O)CCCCCCCCCCC)[C@@H](OC(=O)C[C@H](O)CCCCCCCCC)[C@@H]2O)O[C@H](CO)[C@@H](OP(=O)(O)O)[C@@H]1OC(=O)C[C@H](O)CCCCCCCCC
not listed: [1] | [5]
active: all other assays above

CCCCCCCCCCCC(=O)O[C@H](CCCCCCCCCCC)CC(=O)N[C@H]1[C@H](OC[C@H]2O[C@@H](OC)[C@H](NC(=O)C[C@@H](CCCCCCCCCCC)OC(=O)CCCCCCCCCCC)[C@@H](OC(=O)C[C@H](O)CCCCCCCCC)[C@@H]2O)O[C@H](CNC(=O)CCO[C@@H]2O[C@@H](C)[C@H](O)[C@@H](O)[C@H]2O)[C@@H](OP(=O)(O)O)[C@@H]1OC(=O)C[C@H](O)CCCCCCCCC
active: [1] | [4] | [5] | [6]
